# TNAP inh hiacc – blocks human TNAP under high phosphate acceptor concentration. purified TNAP, CDP-star luminescence, 1 M DEA. inhibition, % at 20 µM. 0.03% of 200,000 active. AID 1135;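 active = over 50% inhibition of tissue-nonspecific alkaline phosphatase at 20 µM in the single-dose screen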
# Target sequence (P05186 whole entry, looked up): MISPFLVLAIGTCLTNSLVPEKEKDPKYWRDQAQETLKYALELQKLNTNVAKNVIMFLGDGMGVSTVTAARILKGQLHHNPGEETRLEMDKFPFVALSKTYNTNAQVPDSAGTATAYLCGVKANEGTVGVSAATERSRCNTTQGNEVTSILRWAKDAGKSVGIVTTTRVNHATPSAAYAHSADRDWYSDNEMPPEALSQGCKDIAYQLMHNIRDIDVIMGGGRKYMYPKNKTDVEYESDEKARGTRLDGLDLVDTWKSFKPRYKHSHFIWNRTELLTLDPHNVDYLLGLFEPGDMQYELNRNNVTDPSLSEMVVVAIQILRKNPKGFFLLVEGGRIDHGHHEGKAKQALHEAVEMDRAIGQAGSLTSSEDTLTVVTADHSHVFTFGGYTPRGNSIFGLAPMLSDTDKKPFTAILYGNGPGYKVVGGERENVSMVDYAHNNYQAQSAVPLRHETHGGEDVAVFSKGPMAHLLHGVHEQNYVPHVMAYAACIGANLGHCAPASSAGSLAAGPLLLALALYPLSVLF
# PTEN del growth – suppresses growth of cells with PTEN deletion. viability, % at 10 µM. 1.2% of 140,000 active. AID 827. HCT116 PTEN-null viability, CellTiter-Glo, 60 h; stronger effect = lower value;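 active = viability at or below a set limit, 4 SD under the median of all tested compounds, cut at about 3.7% in these data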;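 also: PTEN knockout HCT116 line with beta catenin targeted HCT116 as companion control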
# HCT116 bCat-KO – beta-catenin-lacking colon tumor cell growth suppression. HCT116 beta-catenin knockout viability, CellTiter-Glo, 60 h; stronger effect = lower value. viability, % at 10 µM. 1.5% of 140,000 active. AID 818;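 active = viability at or under a set limit, the compound median less 4 SD, cut at about 6% in these data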
# TNAP act hiacc – activators of human TNAP at high phosphate acceptor concentration; P05186; activation factor at 20 µM; 200,000 tested, under 10 active; purified TNAP, CDP-star luminescence, 1 M DEA, 30 min; stronger effect = higher value; 0 = EDTA background, 1 = DMSO-only activity;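 active = activation factor at least 2 at 20 µM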
#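 Control set: EDTA negative control, DMSO positive control / Assay system: human TNAP / Quantity: TNAP 1/800 final / Evaluation: TNAP activation factor scaled between EDTA and DMSO control wells / Measured by: luminescent substrate turnover signal / Compound dosing: one dose, 20 µM / Times: 30 min enzyme reaction at room temperature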
# TNAP inh noacc – TNAP (human) inhibition, acceptor-free conditions; P05186; purified TNAP, CDP-star luminescence, 30 min; inhibition, % at 20 µM; 0.26% of 200,000 active; AID 1012;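 active = tissue-nonspecific alkaline phosphatase inhibition above about 50% at 20 µM in the single-dose screen, limit read from the data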
# L major viab – inhibitors of Leishmania major promastigote growth; Leishmania major promastigotes, resazurin fluorescence viability; inhibition, % at 10 µM; 9% of 200,000 active; in the data active = inhibition above about 50%;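 also: promastigotes grown with compound for 44 hours at 28 °C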
# Numbers stand for hits; n = inactive; x = not tested or not shown. Only some compounds are listed: those with a hit (about 9.6% of all), similar ones and a draw of the others.
SMILES,TNAP inh hiacc,PTEN del growth,HCT116 bCat-KO,TNAP act hiacc,TNAP inh noacc,L major viab
N#Cc1cccc(C(c2nnnn2C2CCCC2)N2CCCCCC2)c1 (centres undefined),n,n,n,n,n,n
CN(C)c1ccc(-c2n(C)c3ccccc3[n+]2C)cc1,n,n,n,n,n,100
O=C(O)c1ccccc1CSc1nc2ccccc2n1Cc1ccccc1C(=O)O,n,x,x,n,n,n
O=C1c2ccccc2C(=O)N1CCCCN(C(=O)c1cc([N+](=O)[O-])ccc1Cl)c1ccc(Cl)cc1,n,n,n,n,n,58
CC[n+]1c(/C=C/N(C)c2ccccc2)oc2ccc(Cl)cc21,n,n,n,n,n,100
O=[N+]([O-])c1ccc(/C=N/Nc2nc(-c3ccccc3)c3cc(Br)ccc3n2)o1,n,1.4,1.7,n,n,93
Cc1cccc(N2CCN(C(=O)C3CCN(S(=O)(=O)c4cccc5nsnc45)CC3)CC2C)c1 (centres undefined),n,n,n,n,n,51
O=C(O)CN(c1cccc(C(F)(F)F)c1)S(=O)(=O)c1ccccc1,n,x,x,n,n,n
CCn1c(=NC(=O)c2ccc(S(=O)(=O)N3CCOCC3)cc2)sc2cccc(OC)c21,n,n,n,n,n,99.8
O=C(C1CCN(S(=O)(=O)c2cccc3nsnc23)CC1)N1CCc2ccccc21,n,n,n,n,n,87
COC(=O)c1ccc(NC(=O)CN(c2ccc3c(c2)OCO3)S(C)(=O)=O)cc1,n,n,n,n,n,64
CC1CCN(C2=NC(=O)/C(=C/c3cn(-c4ccccc4)nc3-c3cccc(S(=O)(=O)N(C)C)c3)S2)CC1,n,n,n,n,n,79.6
CC(C)C(OC(=O)c1cccs1)C(=O)NCc1ccc2c(c1)OCO2 (centres undefined),n,x,x,n,n,n
Cc1cc(Nc2cccc(O)c2)c2ccccc2n1,n,x,x,n,n,n
Nc1nonc1C(=O)N/N=C/c1ccc(-c2cccc(C(=O)O)c2)o1,n,x,x,n,n,n
Cc1ccc(-c2nnc(Nc3ccc4c(c3)nc(C)n4C)c3ccccc23)cc1,n,n,n,n,n,101
O=C(Cc1ccc(Br)cc1)NCCc1ccc(Cl)cc1Cl,n,n,n,n,n,n
CC(=O)N(C)c1ccc(OCC(O)Cn2c(C)nc3ccccc32)cc1 (centres undefined),n,x,x,n,n,n
Cc1noc(C)c1CSc1nnc(-c2ccncc2)n1-c1ccc(Cl)c(Cl)c1,n,n,n,n,n,n
Nc1nc(SCC(=O)Nc2cccc(Oc3ccccc3)c2)n[nH]1,n,n,n,n,n,56
Cc1ccc(O)c(N=NC2=C(O)CC(C)(C)CC2=O)c1,n,n,4.4,n,n,98.9
CC(NC(=O)C(C(=O)c1cccc([N+](=O)[O-])c1)n1cc(Cl)ccc1=O)c1ccccc1 (centres undefined),n,n,n,n,n,n
Cc1c(NC(=O)C(C)n2cc([N+](=O)[O-])cn2)c(=O)n(-c2ccccc2)n1C (centres undefined),n,x,x,n,n,n
C=CCNS(=O)(=O)c1cccc(C(C)=O)c1,n,n,n,n,n,54.0
CC(C)=CCc1c(O)ccc2c1OC(c1ccc(O)c(O)c1)CC2=O (centres undefined),n,x,x,n,54,n
SMILES,TNAP inh hiacc,PTEN del growth,HCT116 bCat-KO,TNAP act hiacc,TNAP inh noacc,L major viab
CC(=O)NCCNC(=O)c1ccc(Sc2ccccc2)c([N+](=O)[O-])c1,n,x,x,n,n,n
Cc1nn(-c2ccc(F)cc2)c(N)c1C1(O)C(=O)Nc2ccccc21 (centres undefined),n,x,x,n,n,n
Cn1ncc([N+](=O)[O-])c1C(=O)n1nnc2ccccc21,n,x,x,n,n,n
O=C(CCCN1C(=O)c2cccc3cccc(c23)C1=O)N1CCN(c2ccccc2)CC1,n,n,n,n,n,n
Cc1ccc(OCCCCN(C)Cc2ccccc2)c(Br)c1,n,n,n,n,n,90.5
O=C1/C(=C/c2ccncc2)SC(=S)N1C1CCS(=O)(=O)C1 (centres undefined),n,n,n,n,n,100
COc1ccc(S(=O)(=O)NC(CC(=O)N2CCc3ccccc32)c2ccco2)cc1 (centres undefined),n,n,n,n,n,76
Cc1ccc(C)c(OCCCCCn2ccnc2)c1,n,n,n,n,n,100
Cc1csc(NC(=O)Nc2ccc(Cl)cc2)n1,n,n,n,n,n,n
Cc1cc(C(=O)c2ccc(C(C)(C)C)cc2)c(NC(=O)CCl)s1,n,1.3,1.1,n,n,96
CCC(=S)/C=C1\Sc2ccccc2N1CCCS(=O)(=O)O,n,n,n,n,n,n
C=CCNC(=S)NNC(=O)c1cc(O)ccc1O,n,x,x,n,68,n
COc1ccc(N=C2SCC(=O)N2Cc2ccccc2)cc1,n,x,x,n,n,n
NC(N)=NS(=O)(=O)c1ccc(NC(=S)NC(=O)c2sc3ccccc3c2Cl)cc1,n,n,n,n,n,n
CCOCCCNS(=O)(=O)c1ccc(NC(=O)N2c3ccccc3Sc3ccccc32)cc1,n,n,n,n,n,100
CNS(=O)(=O)c1ccc(C)c(S(=O)(=O)NC)c1,n,n,n,n,n,n
C=C(C)CSc1nc2ncccc2[nH]1,n,n,n,n,65.8,n
O=C(CN1CCCC1)Nc1ccc(OCc2ccccc2)cc1,n,x,x,n,n,n
CCN(CC)c1ccc(NC(=O)c2cc(Cl)ccc2OC)cc1,n,n,n,n,n,99
CC1N(C)c2cccc3cccc(c23)N1C,n,n,n,n,n,n
O=C(Nc1ccccc1)NC1(C(=O)NCc2ccc3c(c2)OCO3)CCCCC1,n,n,n,n,n,58.3
CC(C)CN1CCN(C2CCN(C(C)C)CC2)C(CCO)C1 (centres undefined),n,x,x,n,n,n
N#Cc1ccccc1NC(=O)Nc1ccccc1,n,x,x,n,n,n
CC1CCC2=NN(C(=O)c3ccco3)C(O)(C(F)(F)F)C2C1 (centres undefined),n,x,x,n,n,n
CC1CCN(S(=O)(=O)c2ccc(NC(=O)N3c4ccccc4Sc4ccccc43)cc2)CC1,n,n,n,n,n,61
SMILES,TNAP inh hiacc,PTEN del growth,HCT116 bCat-KO,TNAP act hiacc,TNAP inh noacc,L major viab
CCN(CC)CCCN(C(C)=O)c1nc(-c2cc(OC)ccc2OC)cs1,n,n,n,n,n,100
Cc1cc(CNCc2cn(C)nc2-c2ccc(Oc3ccccc3)cc2)on1,n,x,x,n,n,60
Cc1ccc(C(=O)Nc2nnc(-c3ccco3)o2)cc1,n,n,n,n,n,n
CN1CCC(Oc2ccccc2Sc2ccc(C(F)(F)F)cc2)CC1,n,n,n,n,n,99.2
O=C(CCn1ccnc1)Nc1ccc2ccccc2c1,n,x,x,n,n,74
COc1ccc(CNC(=O)CN(Cc2ccccc2)S(=O)(=O)c2ccc(Cl)cc2)cc1,n,n,n,n,n,98
Cc1cc(OCCCCCn2ccnc2)cc(C)c1Cl,n,x,x,n,n,99
Cc1ccc(C(=O)CN(C(=O)c2ccc(Cl)cc2)N2C(=O)c3ccccc3C2=O)cc1,n,n,n,n,n,n

# Assay outcomes: PubChem BioAssay, several laboratories
